ChEMBL document CHEMBL4376814, “Novel cyclin-dependent kinase 9 (CDK9) inhibitor with suppression of cancer stemness activity against non-small-cell lung cancer” (Eur J Med Chem, 2019)
Activity calls are given as the source filed them. The rule behind the calls is not given here.

What was measured:
HepG2 = test: Antiproliferative activity against human HepG2 cells assessed as inhibition of cell viability after 72 hrs by CCK-8 assay; type: functional, cell-based; details: HepG2, 72 h
Summary of the method: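 Cells kept at 37 °C, 5% CO2 in DMEM or RPMI-1640 with 10% FBS and 1% penicillin/streptomycin, then seeded at 3000 cells/well (adherent) or 10,000 cells/well (suspension). Exposed to a range of concentrations for 72 h. CCK-8 added for 1-4 h before reading A450. […] Three independent experiments.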

A549 = test: Downregulation of OCT4 in human A549 cells at 0.25 to 1 uM by Western blot analysis; type: functional, cell-based
NCI-H1299 [1] = test: Antitumour activity against human H1299 cells xenografted in po dosed Balb/c mouse assessed as inhibition of tumour growth after 21 days by digital caliper method; type: functional, organism-based
Summary of the method: (§1)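 Female nude mice, 6-8 weeks old, injected subcutaneously with 1×10^6 H1299 cells (100 µL of a 1×10^7/mL suspension in serum-free medium). At 100-120 mm3, randomized into groups of 5. Dosed orally each day for 21 days with drug dissolved in DMSO, or with vehicle. Caliper measurements and body weight taken every other day. Volume = short²×long×0.5. Growth inhibition based on change in volume relative to vehicle. Tumours weighed at the end.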

NCI-H1299 [2] = test: Antitumour activity against human H1299 cells xenografted in Balb/c mouse assessed as reduction in tumour size at 20 to 80 mg/kg, po after 21 days by digital caliper method; type: functional, organism-based; summary of the method: as §1
[3] = molecular target: Mitogen-activated protein kinase kinase kinase 5 (Homo sapiens) (UniProt Q99683); test: Inhibition of recombinant human ASK1 (649 to 946 residues) at 1 uM using myelin basic protein as substrate measured after 40 mins in presence of [gamma33P]ATP by scintillation counting method relative to control
Chain of Mitogen-activated protein kinase kinase kinase 5 (Homo sapiens) (Q99683 whole entry, the tested form may be a part): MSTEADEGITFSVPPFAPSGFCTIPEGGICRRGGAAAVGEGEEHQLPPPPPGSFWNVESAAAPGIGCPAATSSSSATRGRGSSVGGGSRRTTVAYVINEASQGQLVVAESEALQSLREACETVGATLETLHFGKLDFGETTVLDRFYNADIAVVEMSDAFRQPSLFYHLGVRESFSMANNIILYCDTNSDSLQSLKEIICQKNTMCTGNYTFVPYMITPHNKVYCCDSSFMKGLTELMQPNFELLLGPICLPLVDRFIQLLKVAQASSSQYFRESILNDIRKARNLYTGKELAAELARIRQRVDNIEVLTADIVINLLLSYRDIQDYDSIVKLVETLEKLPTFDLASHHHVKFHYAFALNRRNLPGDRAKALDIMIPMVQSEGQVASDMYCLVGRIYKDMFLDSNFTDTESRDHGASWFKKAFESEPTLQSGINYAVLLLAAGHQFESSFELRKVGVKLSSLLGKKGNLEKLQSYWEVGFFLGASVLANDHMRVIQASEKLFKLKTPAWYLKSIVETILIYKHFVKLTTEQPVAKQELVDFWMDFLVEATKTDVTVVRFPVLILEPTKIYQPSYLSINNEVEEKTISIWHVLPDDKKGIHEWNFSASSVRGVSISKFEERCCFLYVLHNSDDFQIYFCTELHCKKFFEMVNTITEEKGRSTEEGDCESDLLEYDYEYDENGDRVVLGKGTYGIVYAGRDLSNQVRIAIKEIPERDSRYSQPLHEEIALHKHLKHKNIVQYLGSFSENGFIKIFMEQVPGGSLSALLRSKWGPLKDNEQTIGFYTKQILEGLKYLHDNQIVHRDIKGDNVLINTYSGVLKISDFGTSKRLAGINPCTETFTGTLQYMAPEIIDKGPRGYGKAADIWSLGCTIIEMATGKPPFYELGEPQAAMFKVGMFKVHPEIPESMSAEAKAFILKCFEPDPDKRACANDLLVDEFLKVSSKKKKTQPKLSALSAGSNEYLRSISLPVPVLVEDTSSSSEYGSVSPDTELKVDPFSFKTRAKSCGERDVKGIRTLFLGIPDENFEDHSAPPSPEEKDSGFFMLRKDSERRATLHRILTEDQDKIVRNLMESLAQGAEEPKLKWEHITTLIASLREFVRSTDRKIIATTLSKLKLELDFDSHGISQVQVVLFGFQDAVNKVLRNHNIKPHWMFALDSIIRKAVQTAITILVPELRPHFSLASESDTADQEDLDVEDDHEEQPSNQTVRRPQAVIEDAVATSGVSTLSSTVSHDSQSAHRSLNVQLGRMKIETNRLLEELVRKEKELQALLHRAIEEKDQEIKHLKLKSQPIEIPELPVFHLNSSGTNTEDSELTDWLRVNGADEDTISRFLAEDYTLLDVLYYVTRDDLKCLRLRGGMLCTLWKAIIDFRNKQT

[4] = molecular target: Serine/threonine-protein kinase B-raf (Homo sapiens) (UniProt P15056); test: Inhibition of recombinant human BRAF (416 to end residues) at 1 uM using myelin basic protein as substrate measured after 40 mins in presence of [gamma33P]ATP by scintillation counting method relative to control
[5] = molecular target: Mitogen-activated protein kinase kinase kinase 3 (Homo sapiens) (UniProt Q99759); test: Inhibition of full-length recombinant human MEKK3 at 1 uM using myelin basic protein as substrate measured after 120 mins in presence of [gamma33P]ATP by scintillation counting method relative to control
Summary of the method: (§2)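 Percent inhibition of kinase activity at a single compound concentration, measured by the outsourced Eurofins KinaseProfiler panel. Values are the mean of two independent experiments.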

[6] = molecular target: CDK12/Cyclin K (Homo sapiens) (UniProt O75909+Q9NYV4); test: Inhibition of human full length recombinant CDK12/cyclinK at 1 uM using RSRSRSRSRSRSRSR as substrate incubated for 120 mins in presence of [gamma-33P]ATP at by radiometric assay relative to control; type: protein-complex assay
[7] = molecular target: Cyclin-dependent kinase-like 4 (Homo sapiens) (UniProt Q5MAI5); test: Inhibition of human CDKL4 at 1 uM at 1 uM by radiometric method relative to control; summary of the method: as §2
[8] = molecular target: Serine/threonine-protein kinase 35 (Homo sapiens) (UniProt Q8TDR2); test: Inhibition of full length recombinant human CLIK1 at 1 uM using RSRSRSRSRSRSRSR as substrate measured after 40 mins in presence of [gamma33P]ATP by scintillation counting method relative to control
[9] = molecular target: Serine/threonine-protein kinase NLK (Homo sapiens) (UniProt Q9UBE8); test: Inhibition of recombinant human NLK (121 to end residues) at 1 uM using myelin basic protein as substrate measured after 40 mins in presence of [gamma33P]ATP by scintillation counting method relative to control
Chain of Serine/threonine-protein kinase NLK (Homo sapiens) (Q9UBE8 whole entry): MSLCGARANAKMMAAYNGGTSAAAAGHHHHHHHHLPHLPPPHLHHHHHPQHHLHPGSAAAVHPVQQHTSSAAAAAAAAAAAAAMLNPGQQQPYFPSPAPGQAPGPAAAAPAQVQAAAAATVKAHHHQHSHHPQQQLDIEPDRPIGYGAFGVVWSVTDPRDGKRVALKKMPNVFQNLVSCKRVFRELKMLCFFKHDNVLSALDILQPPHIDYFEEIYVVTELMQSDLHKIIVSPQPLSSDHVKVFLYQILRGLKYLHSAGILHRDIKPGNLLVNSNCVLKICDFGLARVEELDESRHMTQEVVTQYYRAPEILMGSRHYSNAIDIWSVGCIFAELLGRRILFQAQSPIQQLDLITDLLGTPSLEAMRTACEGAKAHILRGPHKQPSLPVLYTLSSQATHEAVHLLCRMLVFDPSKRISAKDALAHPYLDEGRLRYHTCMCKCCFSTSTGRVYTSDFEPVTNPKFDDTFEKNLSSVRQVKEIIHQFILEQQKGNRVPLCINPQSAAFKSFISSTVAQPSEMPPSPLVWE

[10] = molecular target: [Pyruvate dehydrogenase (acetyl-transferring)] kinase isozyme 2, mitochondrial (Homo sapiens) (UniProt Q15119); test: Inhibition of human PDHK2 at 1 uM by radiometric method relative to control; summary of the method: as §2
[11] = test system: RAF proto-oncogene serine/threonine-protein kinase (Homo sapiens), P04049 [Y340D,Y341D]; test: Inhibition of recombinant human c-RAF Y340D/Y341D double mutant ([…]) at 1 uM using inactive MEK1 as substrate measured after 40 mins in presence of [gamma33P]ATP by scintillation counting method relative to control
[12] = test system: Serine/threonine-protein kinase Sgk1 (Homo sapiens), O00141 [S422D]; test: Inhibition of recombinant human SGK S422D mutant (60 to end residues) at 1 uM using GRPRTSSFAEGKK as substrate measured after 40 mins in presence of [gamma33P]ATP by scintillation counting method relative to control
Chain of Serine/threonine-protein kinase Sgk1 (Homo sapiens), O00141 [S422D] (O00141 whole entry S422D, the tested form may be a part): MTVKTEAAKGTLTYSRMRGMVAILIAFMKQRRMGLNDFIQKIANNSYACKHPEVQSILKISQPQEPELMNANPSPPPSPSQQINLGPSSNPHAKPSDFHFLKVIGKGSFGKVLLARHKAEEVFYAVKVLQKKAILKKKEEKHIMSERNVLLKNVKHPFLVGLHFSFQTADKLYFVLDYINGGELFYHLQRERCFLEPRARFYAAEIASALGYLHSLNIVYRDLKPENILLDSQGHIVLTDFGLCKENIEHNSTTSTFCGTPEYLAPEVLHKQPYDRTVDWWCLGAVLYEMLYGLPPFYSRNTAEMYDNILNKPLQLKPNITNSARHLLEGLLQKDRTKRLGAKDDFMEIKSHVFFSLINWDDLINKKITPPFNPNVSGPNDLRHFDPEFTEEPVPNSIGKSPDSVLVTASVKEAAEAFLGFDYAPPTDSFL

[13] = molecular target: Serine/threonine-protein kinase SIK1 (Homo sapiens) (UniProt P57059); test: Inhibition of human SIK (1 to 281 residues) at 1 uM using AMARAASAAALARRR as substrate measured after 40 mins in presence of [gamma33P]ATP by scintillation counting method relative to control; summary of the method: as §2
Chain of Serine/threonine-protein kinase SIK1 (Homo sapiens) (P57059 whole entry, the tested form may be a part): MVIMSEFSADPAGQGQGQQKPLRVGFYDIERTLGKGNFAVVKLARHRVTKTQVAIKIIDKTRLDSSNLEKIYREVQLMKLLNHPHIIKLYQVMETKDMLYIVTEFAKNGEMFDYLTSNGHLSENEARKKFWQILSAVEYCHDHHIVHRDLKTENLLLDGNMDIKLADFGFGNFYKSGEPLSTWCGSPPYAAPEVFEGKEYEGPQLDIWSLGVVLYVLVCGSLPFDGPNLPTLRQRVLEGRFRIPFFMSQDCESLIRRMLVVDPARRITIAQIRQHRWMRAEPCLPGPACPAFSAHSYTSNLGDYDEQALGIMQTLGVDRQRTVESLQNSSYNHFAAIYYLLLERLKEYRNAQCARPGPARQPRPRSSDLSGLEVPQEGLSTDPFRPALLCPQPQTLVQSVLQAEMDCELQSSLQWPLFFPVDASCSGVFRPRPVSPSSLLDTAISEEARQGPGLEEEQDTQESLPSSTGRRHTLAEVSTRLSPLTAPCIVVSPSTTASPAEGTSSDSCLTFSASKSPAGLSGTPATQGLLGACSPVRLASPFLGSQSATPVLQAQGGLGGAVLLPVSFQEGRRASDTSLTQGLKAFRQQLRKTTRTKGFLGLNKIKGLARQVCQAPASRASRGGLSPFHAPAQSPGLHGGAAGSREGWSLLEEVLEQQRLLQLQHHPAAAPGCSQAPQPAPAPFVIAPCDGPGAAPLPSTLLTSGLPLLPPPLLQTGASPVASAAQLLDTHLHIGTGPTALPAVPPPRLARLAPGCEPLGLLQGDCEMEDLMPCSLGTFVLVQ

[14] = test system: SNF-related serine/threonine-protein kinase (Homo sapiens), Q9NRH2 [UNDEFINED MUTATION]; test: Inhibition of human SNRK E97G/P116A mutant (1 to 505 residues) at 1 uM using KKLRRTLSFAEPG as substrate measured after 40 mins in presence of [gamma33P]ATP by scintillation counting method relative to control; summary of the method: as §2
[15] = test system: TGF-beta receptor type-1 (Homo sapiens), P36897 [T204D]; test: Inhibition of human TGFBR1 T204D mutant (200 to end residues) at 1 uM using casein as substrate measured after 40 mins in presence of [gamma33P]ATP by scintillation counting method relative to control; summary of the method: as §2
Chain of TGF-beta receptor type-1 (Homo sapiens), P36897 [T204D] (P36897 whole entry T204D): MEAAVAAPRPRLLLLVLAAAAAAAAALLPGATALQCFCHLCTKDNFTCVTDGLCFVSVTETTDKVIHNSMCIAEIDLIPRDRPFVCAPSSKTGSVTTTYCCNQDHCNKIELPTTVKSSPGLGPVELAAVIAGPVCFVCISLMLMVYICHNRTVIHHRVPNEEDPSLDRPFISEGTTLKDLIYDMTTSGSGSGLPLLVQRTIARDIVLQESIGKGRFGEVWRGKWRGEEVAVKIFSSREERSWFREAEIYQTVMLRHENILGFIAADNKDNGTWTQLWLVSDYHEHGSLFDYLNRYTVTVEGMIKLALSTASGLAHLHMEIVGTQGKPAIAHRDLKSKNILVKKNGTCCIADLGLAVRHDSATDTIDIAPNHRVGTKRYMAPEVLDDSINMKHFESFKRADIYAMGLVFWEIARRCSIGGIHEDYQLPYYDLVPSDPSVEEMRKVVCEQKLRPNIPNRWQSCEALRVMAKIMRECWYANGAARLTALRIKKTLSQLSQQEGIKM

[16] = molecular target: Serine/threonine-protein kinase tousled-like 2 (Homo sapiens) (UniProt Q86UE8); test: Inhibition of human TLK2 (387 to end residues) at 1 uM using casein as substrate measured after 40 mins in presence of [gamma33P]ATP by scintillation counting method relative to control; summary of the method: as §2
[17] = molecular target: High affinity nerve growth factor receptor (Homo sapiens) (UniProt P04629); test: Inhibition of recombinant human TRKA (440 to end residues) at 1 uM using KKKSPGEYVNIEFG as substrate measured after 40 mins in presence of [gamma33P]ATP by scintillation counting method relative to control
Chain of High affinity nerve growth factor receptor (Homo sapiens) (P04629 33-796 limits assumed): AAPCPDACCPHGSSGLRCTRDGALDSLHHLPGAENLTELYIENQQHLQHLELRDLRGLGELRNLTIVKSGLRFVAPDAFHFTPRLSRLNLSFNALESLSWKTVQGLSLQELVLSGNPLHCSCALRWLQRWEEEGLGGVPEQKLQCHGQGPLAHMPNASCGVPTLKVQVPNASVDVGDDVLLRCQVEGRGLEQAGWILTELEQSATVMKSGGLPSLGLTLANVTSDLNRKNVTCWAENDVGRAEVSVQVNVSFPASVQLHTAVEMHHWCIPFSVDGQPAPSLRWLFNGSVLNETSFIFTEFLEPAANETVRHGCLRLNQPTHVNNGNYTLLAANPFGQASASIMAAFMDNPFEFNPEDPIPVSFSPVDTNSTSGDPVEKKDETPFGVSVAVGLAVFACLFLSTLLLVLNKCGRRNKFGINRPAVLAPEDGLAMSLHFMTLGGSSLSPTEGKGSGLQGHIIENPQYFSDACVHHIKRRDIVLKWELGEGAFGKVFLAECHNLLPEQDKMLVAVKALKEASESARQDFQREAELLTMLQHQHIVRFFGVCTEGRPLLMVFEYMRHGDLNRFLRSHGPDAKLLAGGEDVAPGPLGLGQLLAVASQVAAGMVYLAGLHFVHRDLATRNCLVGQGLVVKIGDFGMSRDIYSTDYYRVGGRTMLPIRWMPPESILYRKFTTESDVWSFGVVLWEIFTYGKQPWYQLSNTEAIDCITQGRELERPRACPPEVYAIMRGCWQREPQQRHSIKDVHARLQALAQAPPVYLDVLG

[18] = molecular target: Dual specificity mitogen-activated protein kinase kinase 1 (Homo sapiens) (UniProt Q02750); test: Inhibition of recombinant full-length human MEK1 at 1 uM using unactive MAPK2 as substrate measured after 40 mins in presence of [gamma33P]ATP by scintillation counting method relative to control
[19] = molecular target: Cyclin-dependent kinase 9 (Homo sapiens) (UniProt P50750); details: A549, 0.25 to 1 uM
Chain of Cyclin-dependent kinase 9 (Homo sapiens) (P50750 whole entry): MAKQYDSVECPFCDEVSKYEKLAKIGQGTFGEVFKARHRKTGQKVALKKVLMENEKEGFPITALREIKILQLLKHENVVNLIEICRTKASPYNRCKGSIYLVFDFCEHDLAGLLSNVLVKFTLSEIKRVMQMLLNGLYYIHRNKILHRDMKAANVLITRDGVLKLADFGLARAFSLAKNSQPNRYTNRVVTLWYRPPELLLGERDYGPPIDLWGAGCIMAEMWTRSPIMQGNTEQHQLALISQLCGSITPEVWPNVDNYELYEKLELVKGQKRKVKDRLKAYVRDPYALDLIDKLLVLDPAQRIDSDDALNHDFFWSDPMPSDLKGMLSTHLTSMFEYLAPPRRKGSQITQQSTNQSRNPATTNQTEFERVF

Compound: CN(C)C(=O)c1cc2cnc(Nc3ccc(NC(=O)CCCCCCCN=C=S)cc3)nc2n1C1CCCC1
- IC50 (HepG2): 3.86 µM
- Activity (A549): Active
- TGI (NCI-H1299 [1]): Dose-dependent effect
- Activity (NCI-H1299 [2]): Active
- inhibition [3]: -7%
- inhibition [4]: 34%
- inhibition [5]: 66%
- inhibition [6]: 45%
- inhibition [7]: 25%
- inhibition [8]: 14%
- inhibition [9]: 13%
- inhibition [10]: -10%
- inhibition [11]: 33%
- inhibition [12]: 24%
- inhibition [13]: 51%
- inhibition [14]: 7%
- inhibition [15]: 13%
- inhibition [16]: 8%
- inhibition [17]: 77%
- inhibition [18]: 22%
- inhibition [19]: Active
